Data reported in ChEMBL document CHEMBL2062456, “Green synthesis and anti-infective activities of fluorinated pyrazoline derivatives” (2012).
Converted amounts (≈) assume the structure as drawn.

Key:
Assay type in all cases: functional
[1] = test system: Streptococcus pyogenes; experiment: Antibacterial activity against Streptococcus pyogenes MTCC 442
[2] = test system: Candida albicans; experiment: Antifungal activity against Candida albicans MTCC 227
[3] = test system: Bacillus subtilis; experiment: Antibacterial activity against Bacillus subtilis MTCC 441
[4] = test system: Aspergillus clavatus; experiment: Antifungal activity against Aspergillus clavatus MTCC 1323
[5] = test system: Mycobacterium tuberculosis; experiment: Antitubercular activity against Mycobacterium tuberculosis H37Rv by Lowenstein-Jensen slope method
Procedure, shortened: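 Lowenstein–Jensen medium used both to grow the strain and to dilute test drugs. Inoculum adjusted to 1 mg/mL. Compounds were made as 2 mg/mL stocks and diluted with 1% DMSO. Primary screen at 500, 250 and 125; actives were retested at 100 down to 1.5625 (twofold series). MIC is the minimum concentration inhibiting 99% of growth. Vehicle and reference controls were included, and tests were run in duplicate.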

[6] = test system: Escherichia coli; experiment: Antibacterial activity against Escherichia coli MTCC 443
[7] = test system: Aspergillus niger; experiment: Antifungal activity against Aspergillus niger MTCC 282
[8] = test system: Staphylococcus aureus; experiment: Antibacterial activity against Staphylococcus aureus MTCC 96

Compound	MIC99 [1] [µg/mL]	MIC99 [2] [µg/mL]	MIC99 [3] [µg/mL]	MIC99 [4] [µg/mL]	MIC99 [5] [µg/mL]	MIC99 [6] [µg/mL]	MIC99 [7] [µg/mL]	MIC99 [8] [µg/mL]
Fc1ccc(-c2nn(-c3ccccc3)cc2C2=NNC(c3ccc(Br)cc3)C2)cc1 (configuration not stated)	10 (≈ 21.7 µM)	10 (≈ 21.7 µM)	10 (≈ 21.7 µM)	10 (≈ 21.7 µM)	50 (≈ 108 µM)	6.25 (≈ 13.5 µM)	10 (≈ 21.7 µM)	6.25 (≈ 13.5 µM)
GENTAMICIN	0.5		1			0.05		0.25
O=C(/C=C/c1cn(-c2ccccc2)nc1-c1ccc(F)cc1)c1ccc(F)cc1	10 (≈ 25.9 µM)	100 (≈ 259 µM)	20 (≈ 51.8 µM)	20 (≈ 51.8 µM)	25 (≈ 64.7 µM)	25 (≈ 64.7 µM)	20 (≈ 51.8 µM)	6.25 (≈ 16.2 µM)
COC1=CC(=O)C[C@@H](C)[C@]12Oc1c(Cl)c(OC)cc(OC)c1C2=O [GRISEOFULVIN]		500 (≈ 1420 µM)		100 (≈ 283 µM)			100 (≈ 283 µM)	
Cc1ccc(C(=O)/C=C/c2cn(-c3ccccc3)nc2-c2ccc(F)cc2)cc1	25 (≈ 65.4 µM)	50 (≈ 131 µM)	20 (≈ 52.3 µM)	100 (≈ 261 µM)	6.25 (≈ 16.3 µM)	12.5 (≈ 32.7 µM)	100 (≈ 261 µM)	20 (≈ 52.3 µM)
Fc1ccc(-c2nn(-c3ccccc3)cc2C2=NNC(c3ccc(Cl)cc3)C2)cc1 (configuration not stated)	20 (≈ 48 µM)	100 (≈ 240 µM)	25 (≈ 60 µM)	50 (≈ 120 µM)	6.25 (≈ 15 µM)	25 (≈ 60 µM)	50 (≈ 120 µM)	20 (≈ 48 µM)
CC1(C)S[C@@H]2[C@H](NC(=O)[C@H](N)c3ccccc3)C(=O)N2[C@H]1C(=O)O [AMPICILLIN]	100 (≈ 286 µM)		100 (≈ 286 µM)			100 (≈ 286 µM)		250 (≈ 715 µM)
O=C(/C=C/c1cn(-c2ccccc2)nc1-c1ccc(F)cc1)c1ccc(Cl)cc1	20 (≈ 49.6 µM)	100 (≈ 248 µM)	12.5 (≈ 31 µM)	> 100	10 (≈ 24.8 µM)	6.25 (≈ 15.5 µM)	> 100	25 (≈ 62.1 µM)
O=C(/C=C/c1cn(-c2ccccc2)nc1-c1ccc(F)cc1)c1ccccc1	12.5 (≈ 33.9 µM)	25 (≈ 67.9 µM)	25 (≈ 67.9 µM)	50 (≈ 136 µM)	50 (≈ 136 µM)	20 (≈ 54.3 µM)	50 (≈ 136 µM)	10 (≈ 27.1 µM)
NNC(=O)c1ccncc1 [ISONIAZID]					0.2 (≈ 1.46 µM)			
CCn1cc(C(=O)O)c(=O)c2cc(F)c(N3CCNCC3)cc21 [NORFLOXACIN]	10 (≈ 31.3 µM)		10 (≈ 31.3 µM)			10 (≈ 31.3 µM)		10 (≈ 31.3 µM)
Cc1ccc(C2CC(c3cn(-c4ccccc4)nc3-c3ccc(F)cc3)=NN2)cc1 (configuration not stated)	10 (≈ 25.2 µM)	25 (≈ 63.1 µM)	50 (≈ 126 µM)	100 (≈ 252 µM)	10 (≈ 25.2 µM)	50 (≈ 126 µM)	100 (≈ 252 µM)	12.5 (≈ 31.5 µM)
Fc1ccc(-c2nn(-c3ccccc3)cc2C2=NNC(c3ccc(F)cc3)C2)cc1 (configuration not stated)	25 (≈ 62.4 µM)	20 (≈ 49.9 µM)	25 (≈ 62.4 µM)	50 (≈ 125 µM)	25 (≈ 62.4 µM)	20 (≈ 49.9 µM)	50 (≈ 125 µM)	25 (≈ 62.4 µM)
O=C(O)c1cn(C2CC2)c2cc(N3CCNCC3)c(F)cc2c1=O [CIPROFLOXACIN]	50 (≈ 151 µM)		25 (≈ 75.4 µM)			25 (≈ 75.4 µM)		50 (≈ 151 µM)
O=C(N[C@H](CO)[C@H](O)c1ccc([N+](=O)[O-])cc1)C(Cl)Cl [CHLORAMPHENICOL]	50 (≈ 155 µM)		50 (≈ 155 µM)			50 (≈ 155 µM)		50 (≈ 155 µM)
O=C(/C=C/c1cn(-c2ccccc2)nc1-c1ccc(F)cc1)c1ccc(Br)cc1	20 (≈ 44.7 µM)	10 (≈ 22.4 µM)	20 (≈ 44.7 µM)	> 100	50 (≈ 112 µM)	20 (≈ 44.7 µM)	> 100	25 (≈ 55.9 µM)
Fc1ccc(-c2nn(-c3ccccc3)cc2C2=NNC(c3ccccc3)C2)cc1 (configuration not stated)	50 (≈ 131 µM)	50 (≈ 131 µM)	20 (≈ 52.3 µM)	50 (≈ 131 µM)	25 (≈ 65.4 µM)	10 (≈ 26.1 µM)	50 (≈ 131 µM)	50 (≈ 131 µM)
NYSTATIN		100		100			100	
